MrgX1 PAM = allosterically activates human MrgX1 receptor signaling. Q96LB2. MrgX1-HEK293, Fluo-4 calcium flux, FDSS; active compounds read high. hit rate 0.63% among 310,000. B-score at 10 µM;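 active = plate-corrected calcium response at least 3 library SD above typical, normal starting fluorescence, not activating the receptor alone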;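 note: compound read alongside a low EC10 to EC30 dose of BAM8-22 agonist; peak minus trough fluorescence over baseline measured at the second addition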
Target sequence (Q96LB2 whole entry, looked up): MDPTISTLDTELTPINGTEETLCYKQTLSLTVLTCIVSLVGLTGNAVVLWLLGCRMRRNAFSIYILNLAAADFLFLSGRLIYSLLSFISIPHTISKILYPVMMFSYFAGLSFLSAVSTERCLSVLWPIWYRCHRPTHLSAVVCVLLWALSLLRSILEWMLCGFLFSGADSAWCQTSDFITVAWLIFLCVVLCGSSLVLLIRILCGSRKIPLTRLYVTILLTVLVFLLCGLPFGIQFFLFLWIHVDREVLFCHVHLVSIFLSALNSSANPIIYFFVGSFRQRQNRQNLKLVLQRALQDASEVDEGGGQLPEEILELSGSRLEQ
MrgX1 ag = activates human MrgX1 receptor signaling; MrgX1-HEK293 cells, Fluo-4 calcium fluorescence, agonist mode; active compounds read high; AID 588627; B-score at 10 µM; hit rate 0.44% among 310,000;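 active = calcium response B-score plate-corrected fluorescence ratio at least 3 library SD, with starting fluorescence B-score inside 5 SD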
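Assay system: MrgX1-expressing HEK293 cells / Amount: fifteen thousand cells per well / Doses: test compound in the initial addition of three / Timing: cells plated overnight, dye loaded 0.5 h 37 °C, 0.5 h room temperature / Technique: kinetic calcium dye fluorescence, Fluo-4 NW / Control set: positive and negative controls per plate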
MrgX1 antag = human MrgX1 receptor antagonism, primary screen; Q96LB2; MRGX1-HEK293 calcium flux, Fluo-4, BAM8-22 antagonism; active compounds read low; B-score at 10 µM; hit rate 1.3% among 310,000;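 active = calcium-response B-score plate-corrected more than 3 library SD below zero, starting fluorescence within 5 deviations, no agonist response on first addition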;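 note: peak minus trough fluorescence over baseline after final BAM8-22 challenge near maximal dose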
RGS4 inh = inhibitors of human RGS4. HEK293 M3R/RGS4 inducible, Fluo-4 calcium flux; active compounds read high; triggered by carbachol at its EC20. B-score at 10 µM. hit rate 0.45% among 310,000. AID 463165;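 active = B-score, a plate-corrected calcium signal, over three deviations above library mean, with baseline fluorescence within five deviations of library mean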;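 note: RGS4 expression induced by doxycycline in cells with stable M3 receptor; B-score is computed from the integrated fluorescence ratio over baseline after carbachol; higher B-score means a larger calcium signal and so more RGS4 inhibition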
Target sequence (P49798 whole entry, looked up): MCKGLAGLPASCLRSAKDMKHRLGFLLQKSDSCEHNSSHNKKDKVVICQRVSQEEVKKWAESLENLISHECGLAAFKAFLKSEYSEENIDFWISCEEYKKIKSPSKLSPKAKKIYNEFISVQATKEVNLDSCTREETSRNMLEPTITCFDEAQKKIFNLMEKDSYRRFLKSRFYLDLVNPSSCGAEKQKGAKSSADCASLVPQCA
RGS4 pot = RGS4 potentiation or activation | hit rate 0.92% among 310,000 | HEK293 M3R/inducible RGS4, carbachol calcium flux Fluo4; active compounds read low | B-score at 10 µM | AID 463111;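 active = B-score of the integrated calcium signal more than 4 SD below the library mean, with starting fluorescence not abnormally high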;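 note: negative B-score means reduced calcium response which marks RGS4 activation or potentiation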
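Material: M3R-expressing HEK293 line, RGS4 induced by doxycycline | Schedule: Overnight RGS4 induction, 30 min dye load 37 °C, 20 min compound RT | Measured by: Fluo4 fluorescence kinetic imaging of calcium | Read-out: Integrated calcium ratio converted to B score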
MrgX1 PAM conf = human MrgX1 positive allosteric modulation, re-confirmation; shares compounds with MrgX1 PAM; MrgX1-HEK293, Fluo-4 calcium fluorescence, FDSS; AID 602413; activation (ratio percentage), % at 10 µM; hit rate 13% among 1,200;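 active = ratio at least 3 SD above the weak peptide control, stable starting fluorescence, no direct agonism earlier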;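 note: compound followed by low BAM8-22 agonist challenge near EC20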
HEK293 Ca flux = counter-screen for MrgX1 antagonists: effect in parental HEK293 cells; shares compounds with MrgX1 antag; Fluo-4 calcium fluorescence, FDSS; fluorescence ratio F(max-min)/F0 at 10 µM; hit rate 2% among 4,000;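 active = duplicate-averaged calcium fluorescence ratio at least three times the standard deviation of buffer wells, a nonspecific response in parental cells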
HEK293 Ca counter = counter-screen for MrgX1 allosteric activators: effect in parental HEK293 cells | shares compounds with MrgX1 antag | parental HEK293 calcium flux, Fluo-4 fluorescence ratio; active compounds read high | fluorescence ratio F(max-min)/F0 at 10 µM | hit rate 0.4% among 4,000;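 active = calcium fluorescence ratio, averaged over duplicates, at least 3 SD of the buffer-well ratio, meaning a nonspecific response in receptor-free cells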;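 note: untransfected parental HEK293 lacking MrgX1 used as counterscreen for MrgX1 allosteric activators; fluorescence change taken during the second addition on a kinetic imager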
HEK293 Ca cntr2 = activity in parental HEK293 cells lacking MrgX1 receptor. shares compounds with MrgX1 antag. Fluo-4 calcium fluorescence (FDSS); active compounds read high. fluorescence ratio F(max-min)/F0 at 10 µM. hit rate 8.7% among 4,000. AID 624115;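 active = calcium fluorescence ratio at least three times the spread of buffer wells, meaning a non-specific response in parental cells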
* marks the source's active call; other numbers are inactive results; i = inactive; nt = no result given. This is a sample that favours compounds with a hit; in the whole collection about 3.5% have one here.

SMILES	MrgX1 PAM	MrgX1 ag	MrgX1 antag	RGS4 inh	RGS4 pot	MrgX1 PAM conf	HEK293 Ca flux	HEK293 Ca counter	HEK293 Ca cntr2
CC(=O)/C(=C(/O)c1ccccc1)c1nc2ccccc2[nH]1	12*	i	i	i	i	i	i	i	i
Cc1nc(Nc2ccccc2F)c2oc3ccccc3c2n1	7*	i	i	i	i	i	i	i	i
COc1ccccc1NC(=O)c1ccc(NS(=O)(=O)c2ccc(F)c(F)c2F)cc1	36*	i	i	i	i	28%*	i	i	i
CS(=O)(=O)c1ccc2nc(NC(=O)c3cccs3)sc2c1	24*	i	i	nt	nt	17%*	i	i	i
OCc1cn(-c2ccccc2)nc1-c1ccc2c(c1)OCCO2	39*	i	i	i	i	21%*	i	i	i
Cc1ccc(-c2csc3ncnc(NCCC(=O)O)c23)cc1C	6.7*	i	i	i	i	i	i	i	i
COc1cccc(C(=O)Nc2nnc(-c3ccccc3)s2)c1OC	10*	i	i	i	i	i	i	i	i
Cc1c(CC(=O)O)c(=O)oc2c(C)c(OCc3c(F)cccc3Cl)ccc12	13*	i	i	i	i	i	i	i	i
COc1ccc(-c2[nH]ncc2-c2csc(C)n2)c(O)c1	i	i	i	i	i	nt	nt	nt	nt
CCN(CC(=O)Nc1c(F)cccc1F)C(=O)Cc1csc(-c2ccccc2)n1	7.5*	i	i	i	i	i	i	i	i
COc1ccccc1NC(=O)COC(=O)c1oc2ccccc2c1C	i	i	i	i	i	nt	nt	nt	nt
CCCCc1cc(=O)oc2cc(OC3CCCCC3=O)ccc12 (centres undefined)	i	i	i	i	i	nt	nt	nt	nt
CS(=O)(=O)N(Cc1cc2ccccc2[nH]c1=O)C1CCCCC1	6.8*	i	i	i	i	i	i	i	i
CC(CCc1ccccc1)NC(=S)NC(=O)c1ccco1 (centres undefined)	14*	i	i	i	i	i	i	i	i
CN1C(=O)CSC1=NC12CC3CC(CC(C3)C1)C2	8.2*	i	i	i	i	i	i	i	i
O=C(NC1CCCCC1)c1ccccc1C(F)(F)F	8.6*	i	i	i	i	i	i	i	i
Cc1cc(=O)n2nc(N3CCCC(C(=O)NCc4cccc(Br)c4)C3)sc2n1 (centres undefined)	i	i	i	i	i	nt	nt	nt	nt
CCN(C(=O)COC(=O)c1cc(-c2ccccc2)nc2ccc(Br)cc12)C1CCS(=O)(=O)C1 (centres undefined)	i	i	i	i	i	nt	nt	nt	nt
CN1CCN(c2ncnc3scc(-c4ccccc4Cl)c23)CC1	i	i	i	i	i	nt	nt	nt	nt
COC(=O)c1cc(S(=O)(=O)N2CCOCC2)c(Cl)cc1N1CCOCC1	i	i	i	i	i	nt	nt	nt	nt
CCOc1ccc(/C(C)=N/NC(=O)Cn2nc([N+](=O)[O-])cc2C)cc1	i	i	i	i	i	nt	nt	nt	nt
COc1ccc2nc(Nc3ccc4c(c3)OCO4)sc2c1	i	i	i	i	i	nt	nt	nt	nt
Cc1ccc(NC(=O)NCC2CCN(Cc3cccc(Cl)c3)CC2)c(Cl)c1	i	i	i	i	i	nt	nt	nt	nt
CN(CCCC1CCCC1)C(=O)c1cc(COc2ccc(F)cc2F)on1	i	i	i	i	i	nt	nt	nt	nt
OCC[C@@H]1C[C@H](O)[C@@H](O)[C@]2(CCCCO2)O1	i	i	i	i	i	nt	nt	nt	nt
SMILES	MrgX1 PAM	MrgX1 ag	MrgX1 antag	RGS4 inh	RGS4 pot	MrgX1 PAM conf	HEK293 Ca flux	HEK293 Ca counter	HEK293 Ca cntr2
CC(=O)N1c2ccc(S(=O)(=O)N(C)Cc3ccccc3)cc2CC1C (centres undefined)	7.2*	i	i	i	i	i	i	i	i
COc1ccc(CC(=O)Nc2ccccc2Oc2ccccc2)cc1	8.3*	i	i	i	i	i	i	i	i
Cc1cccc(N=C2CSC(=O)N2)c1	7.4*	i	i	i	i	i	i	i	i
O=[N+]([O-])c1cccnc1Oc1ccc(F)cc1	i	i	i	i	i	nt	nt	nt	nt
CC(O)c1nc2ccccc2n1CCCCOc1ccccc1 (centres undefined)	i	i	i	i	i	nt	nt	nt	nt
Oc1ccc(Oc2ncc(Cl)cc2Cl)cc1	8.8*	i	i	i	i	i	i	i	i
CNc1nc(Sc2ccc(C)cc2)cc(C(F)(F)F)n1	15*	i	i	i	i	16%*	i	i	i
CCN(CC)C(=O)c1cc2sc3ccccc3c2s1	9.1*	i	i	i	i	i	i	i	i
CC(C)(C)c1nnc(NC(=O)CCS(=O)(=O)c2ccccc2)s1	43*	i	i	i	i	i	i	i	i
CCN1C(=O)CSC1=NC1C2CC3CC(C2)CC1C3 (centres undefined)	14*	i	i	i	i	i	i	i	i
COc1cc(Cl)ccc1NC(=S)N(CCN1CCOCC1)C1CCN(C(C)=O)CC1	i	i	i	i	i	nt	nt	nt	nt
CCN1C(=O)N/C(=C/c2ccc(C)o2)C1=O	i	i	i	i	i	nt	nt	nt	nt
CCOc1cc(/C=C2/C(=N)N3C(=NC2=O)SN=C3S(=O)(=O)CC)ccc1OC(=O)c1ccco1	35*	i	i	i	i	24%*	i	i	i

Screening data as filed in PubChem.
